Article PMC4629064 (Acta Pharmaceutica Sinica. B, 2014)
In brackets after ≈: the same amount, converted by molar mass. Several values for one entry are separate records, joined by “and”; a condition that tells them apart may be missing. Equal entries are not always repeated.

Columns and labels:
[1] = Dispersible uniformity and stability in water; assay type: physicochemical; conditions: dispersed in water, 37 °C
Outline: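 Free test compound dispersed in water by simple agitation, alongside its phospholipid complex and complex-loaded self-microemulsifying formulation (drug:phospholipid molar ratios 1:1, 1:1.5, 1:2). Samples held at 37 °C in a water bath. Drug in the upper solution quantified by UV spectrophotometry at 316 nm at 0, 4, 8, 12 and 24 h. Bottles inspected visually for bottom precipitate.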

[2] = test system: intestine segments (duodenum and jejunum, ileum, colon); experiment: In situ single-pass intestinal perfusion; assay type: in vivo, Sprague-Dawley rats; conditions: rat SPIP, 750 μg/mL BA in KR buffer pH 6.0, mean±SD, n=6
[3] = Oral bioavailability of BA–PC–SMEDDS and BA suspensions; conditions: both, Sprague-Dawley, rat, in vivo, 75 mg
[4] = test system: Caco-2 cells; experiment: Caco-2 cell permeation study; assay type: in vitro ADME; conditions: apical to basolateral, 187.5 μg/mL of BA, pH 6.8, 37 °C; mean±SD, n=3
[5] = Caco-2 cell permeation study; assay type: in vitro ADME; conditions: human, Caco-2, pH 6.8
[6] = Solubility of BA and BA–PC in water or octanol; assay type: physicochemical; conditions: octanol, 37 °C, organic solvent or mixture, thermodynamic from solid

- Precipitate at the bottom of the bottles (visual) [1]: precipitates
- Concentration of BA in the upper solution, initially ([1]; initially): nearly zero
- Peff, Colon ([2]; colon): 0.506±0.088 ×10^−4, cm/s
- Peff, Duodenum+jejunum ([2]; duodenum+jejunum): 0.139±0.035 ^⁎ ×10^−4, cm/s
- Peff, Ileum ([2]; ileum): 0.252±0.081 ^⁎ ×10^−4, cm/s
- AUC [3]: 7610 ± 1580 ng·h/mL
- Cmax [3]: 1840 ± 470 ng/mL
- Tmax [3]: 1.5 h
- Papp A→B at 180 min, 187.5 μg/mL [5]: 0.119 ± 0.092 ×10⁻⁶ cm/s
- Papp B→A at 180 min, 187.5 μg/mL [5]: 0.365 ± 0.096 ×10⁻⁶ cm/s
- efflux ratio at 180 min, 187.5 μg/mL [5]: 3.07
- solubility at 48 h [6]: 136 ± 12 µg/mL (≈ 305 µM)
SMILES: O=C(O)[C@H]1O[C@@H](Oc2cc3oc(-c4ccccc4)cc(=O)c3c(O)c2O)[C@H](O)[C@@H](O)[C@@H]1O [BA, 5,6-dihydroxy-4-oxygen-2-phenyl-4H-1-benzopyran-7-β-D-glucopyranoseacid]
- Papp through Caco-2 monolayer [4]: 0.037 ×10^−6, cm/s and 0.037±0.012 ×10^−6, cm/s
